In brackets after ≈: the same amount, converted by molar mass. Activity calls are given as the source filed them.
Key:
[1] = target: Voltage-gated potassium channel, KQT; KCNQ2(Kv7.2)/KCNQ3(Kv7.3) (Homo sapiens, UniProt O43525+O43526); test: Activation of human Kv7.2/7.3 by patch clamp method
In short: (§1)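 Kv7.2/7.3 EC50s were measured on the IonWorks Quattro (IWQ) automated patch-clamp platform. Efficacy is expressed as % of the maximal response to the reference opener ML213.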

[2] = target: Voltage-gated potassium channel KCNQ3/KCNQ5 (Homo sapiens, UniProt O43525+Q9NR82); test: Activation of human Kv7.3/7.5 by patch clamp method
[3] = target: T1, Potassium voltage-gated channel subfamily KQT member 4 (Homo sapiens, UniProt P56696); test: Activation of human Kv7.4 by patch clamp method
T1 sequence (P56696 whole entry): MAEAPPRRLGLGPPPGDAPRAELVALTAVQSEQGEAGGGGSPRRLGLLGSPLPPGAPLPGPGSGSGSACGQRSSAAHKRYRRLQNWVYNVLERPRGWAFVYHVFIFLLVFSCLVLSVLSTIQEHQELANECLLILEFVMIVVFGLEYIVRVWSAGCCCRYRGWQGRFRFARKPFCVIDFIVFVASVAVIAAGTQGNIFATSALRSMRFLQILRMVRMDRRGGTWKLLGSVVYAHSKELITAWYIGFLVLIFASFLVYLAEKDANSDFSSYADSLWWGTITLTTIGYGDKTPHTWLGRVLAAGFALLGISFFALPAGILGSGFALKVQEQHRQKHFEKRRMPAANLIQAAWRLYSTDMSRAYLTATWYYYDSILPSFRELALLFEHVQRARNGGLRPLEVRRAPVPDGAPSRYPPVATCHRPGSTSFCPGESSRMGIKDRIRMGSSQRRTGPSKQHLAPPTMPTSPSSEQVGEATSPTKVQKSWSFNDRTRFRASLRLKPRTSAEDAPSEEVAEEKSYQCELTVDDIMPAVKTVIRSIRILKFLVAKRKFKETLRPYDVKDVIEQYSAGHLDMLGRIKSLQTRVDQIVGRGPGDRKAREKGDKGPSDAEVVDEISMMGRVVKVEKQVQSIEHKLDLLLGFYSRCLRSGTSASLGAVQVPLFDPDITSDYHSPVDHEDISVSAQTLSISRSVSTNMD

[4] = target: T2, Voltage-gated potassium channel, KQT; KCNQ2(Kv7.2)/KCNQ3(Kv7.3) (Homo sapiens) (UniProt O43526+O43525); test: Activation of human wild type Kv7.2/7.3 expressed in CHO cells assessed as 86Rb efflux at 0.001 to 100 uM after 10 mins by microbeta liquid scintillation counting analysis; assay type: cell-based
[5] = Activation of human Kv7.2 W236L mutant/Kv7.3 W265L mutant expressed in CHO cells assessed as 86Rb efflux at 0.001 to 100 uM after 10 mins by microbeta liquid scintillation counting analysis; assay type: cell-based
Mus musculus [6] = test: Anti-seizure activity in CD-1 mouse assessed as increase in seizure threshold at 10 to 60 mg/kg, po by maximal electroshock-threshold test; assay type: functional, organism-based
Mus musculus [7] = test: Toxicity in CD-1 mouse at 10 to 60 mg/kg, po by rotarod test; assay type: organism-based; conditions: in vivo
[8] = Kinetic aqueous solubility of the compound by CAD or CLND method; assay type: physicochemical; conditions: buffer; read-out: Kinetic_solubility
[9] = target: T2, Voltage-gated potassium channel, KQT; KCNQ2(Kv7.2)/KCNQ3(Kv7.3) (Homo sapiens); test: Activation of human Kv7.2/7.3 by patch clamp method relative to ML213; in short: as §1
[10] = Activation of Kv7 from rat cortical neurons assessed as reduction in spontaneous neuronal firing activity after 15 mins by multi-electrode array method; conditions: 0.25 h
P-gp = test: Substrate activity at P-gp (unknown origin) assessed as efflux ratio; assay type: ADME; conditions: human, not told
[11] = Clearance in iv dosed mouse; assay type: ADME, organism-based; conditions: in vivo
Mus musculus [12] = test: Dose normalized AUC (0 to t) in iv dosed mouse; assay type: ADME, organism-based; conditions: in vivo
[13] = Ratio of drug level in brain to blood of iv dosed mouse; assay type: ADME, organism-based; conditions: brain and blood
[14] = target: T2, Voltage-gated potassium channel, KQT; KCNQ2(Kv7.2)/KCNQ3(Kv7.3) (Homo sapiens); test: Activation of human Kv7.2/7.3 assessed as difference in G-V midpoint between pre-compound and post-compound conditions at 0.016 uM at -90 mV holding potential by QPatch method; assay type: protein-complex assay
[15] = target: T2, Voltage-gated potassium channel, KQT; KCNQ2(Kv7.2)/KCNQ3(Kv7.3) (Homo sapiens); test: Activation of human Kv7.2/7.3 assessed as difference in G-V midpoint between pre-compound and post-compound conditions at 0.08 uM at -90 mV holding potential by QPatch method; assay type: protein-complex assay
[16] = target: T2, Voltage-gated potassium channel, KQT; KCNQ2(Kv7.2)/KCNQ3(Kv7.3) (Homo sapiens); test: Activation of human Kv7.2/7.3 assessed as difference in G-V midpoint between pre-compound and post-compound conditions at 0.4 uM at -90 mV holding potential by QPatch method; assay type: protein-complex assay
[17] = target: T2, Voltage-gated potassium channel, KQT; KCNQ2(Kv7.2)/KCNQ3(Kv7.3) (Homo sapiens); test: Activation of human Kv7.2/7.3 assessed as difference in G-V midpoint between pre-compound and post-compound conditions at 2 uM at -90 mV holding potential by QPatch method; assay type: protein-complex assay
[18] = target: T2, Voltage-gated potassium channel, KQT; KCNQ2(Kv7.2)/KCNQ3(Kv7.3) (Homo sapiens); test: Activation of human Kv7.2/7.3 assessed as difference in G-V midpoint between pre-compound and post-compound conditions at 10 uM at -90 mV holding potential by QPatch method; assay type: protein-complex assay
Mus musculus [19] = test: Anti-seizure activity in CD-1 mouse model of pentylenetetrazol-induced tonic seizures assessed as effect on time to onset of seizure at 10 to 60 mg/kg, po; assay type: functional, organism-based
Mus musculus [20] = test: Anti-seizure activity in CD-1 mouse model of pentylenetetrazol-induced clonic seizures assessed as effect on time to onset of seizure at 10 to 60 mg/kg, po; assay type: functional, organism-based
[21] = target: T2, Voltage-gated potassium channel, KQT; KCNQ2(Kv7.2)/KCNQ3(Kv7.3) (Homo sapiens); test: Activation of human Kv7.2/7.3 assessed as difference in G-V midpoint between pre-compound and post-compound conditions at 0.048 uM at -90 mV holding potential by QPatch method; assay type: protein-complex assay
[22] = target: T2, Voltage-gated potassium channel, KQT; KCNQ2(Kv7.2)/KCNQ3(Kv7.3) (Homo sapiens); test: Activation of human Kv7.2/7.3 assessed as difference in G-V midpoint between pre-compound and post-compound conditions at 0.24 uM at -90 mV holding potential by QPatch method; assay type: protein-complex assay
[23] = target: T2, Voltage-gated potassium channel, KQT; KCNQ2(Kv7.2)/KCNQ3(Kv7.3) (Homo sapiens); test: Activation of human Kv7.2/7.3 assessed as difference in G-V midpoint between pre-compound and post-compound conditions at 1.2 uM at -90 mV holding potential by QPatch method; assay type: protein-complex assay
[24] = target: T2, Voltage-gated potassium channel, KQT; KCNQ2(Kv7.2)/KCNQ3(Kv7.3) (Homo sapiens); test: Activation of human Kv7.2/7.3 assessed as difference in G-V midpoint between pre-compound and post-compound conditions at 6 uM at -90 mV holding potential by QPatch method; assay type: protein-complex assay
[25] = target: T2, Voltage-gated potassium channel, KQT; KCNQ2(Kv7.2)/KCNQ3(Kv7.3) (Homo sapiens); test: Activation of human Kv7.2/7.3 assessed as difference in G-V midpoint between pre-compound and post-compound conditions at 30 uM at -90 mV holding potential by QPatch method; assay type: protein-complex assay
[26] = target: T2, Voltage-gated potassium channel, KQT; KCNQ2(Kv7.2)/KCNQ3(Kv7.3) (Homo sapiens); test: Activation of human Kv7.2/7.3 assessed as difference in G-V midpoint between pre-compound and post-compound conditions at 3 uM at -90 mV holding potential by QPatch method; assay type: protein-complex assay
[27] = Inhibition of carbachol-induced contraction in human bladder at 10 uM; assay type: tissue-based, Urinary bladder
[28] = Clearance in human liver microsomes; assay type: ADME, microsome

Chain of Voltage-gated potassium channel, KQT; KCNQ2(Kv7.2)/KCNQ3(Kv7.3) (O43526 whole entry): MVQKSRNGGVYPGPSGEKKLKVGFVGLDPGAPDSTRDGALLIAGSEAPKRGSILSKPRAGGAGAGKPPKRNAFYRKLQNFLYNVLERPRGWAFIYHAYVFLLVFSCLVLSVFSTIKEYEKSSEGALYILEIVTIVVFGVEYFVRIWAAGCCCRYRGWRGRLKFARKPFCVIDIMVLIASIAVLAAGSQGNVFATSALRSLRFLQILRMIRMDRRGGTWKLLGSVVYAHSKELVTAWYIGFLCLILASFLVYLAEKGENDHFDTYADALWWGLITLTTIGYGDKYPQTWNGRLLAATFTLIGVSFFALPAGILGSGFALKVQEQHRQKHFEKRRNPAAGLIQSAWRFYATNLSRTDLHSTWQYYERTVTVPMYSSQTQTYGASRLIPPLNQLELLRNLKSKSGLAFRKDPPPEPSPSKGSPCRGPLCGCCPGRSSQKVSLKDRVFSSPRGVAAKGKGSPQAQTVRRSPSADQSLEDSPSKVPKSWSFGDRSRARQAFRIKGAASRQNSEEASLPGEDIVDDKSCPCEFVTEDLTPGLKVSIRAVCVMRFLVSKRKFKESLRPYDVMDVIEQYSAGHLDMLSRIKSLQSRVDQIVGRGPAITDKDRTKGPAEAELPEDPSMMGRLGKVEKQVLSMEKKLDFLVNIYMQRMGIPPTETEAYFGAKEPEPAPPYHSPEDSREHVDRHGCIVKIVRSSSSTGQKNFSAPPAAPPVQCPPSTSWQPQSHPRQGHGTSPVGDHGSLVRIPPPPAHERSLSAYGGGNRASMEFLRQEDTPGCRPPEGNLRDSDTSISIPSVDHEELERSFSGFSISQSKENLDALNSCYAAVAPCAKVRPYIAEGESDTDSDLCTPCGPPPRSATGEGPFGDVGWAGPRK
Chain of Voltage-gated potassium channel, KQT; KCNQ2(Kv7.2)/KCNQ3(Kv7.3) (O43525 whole entry): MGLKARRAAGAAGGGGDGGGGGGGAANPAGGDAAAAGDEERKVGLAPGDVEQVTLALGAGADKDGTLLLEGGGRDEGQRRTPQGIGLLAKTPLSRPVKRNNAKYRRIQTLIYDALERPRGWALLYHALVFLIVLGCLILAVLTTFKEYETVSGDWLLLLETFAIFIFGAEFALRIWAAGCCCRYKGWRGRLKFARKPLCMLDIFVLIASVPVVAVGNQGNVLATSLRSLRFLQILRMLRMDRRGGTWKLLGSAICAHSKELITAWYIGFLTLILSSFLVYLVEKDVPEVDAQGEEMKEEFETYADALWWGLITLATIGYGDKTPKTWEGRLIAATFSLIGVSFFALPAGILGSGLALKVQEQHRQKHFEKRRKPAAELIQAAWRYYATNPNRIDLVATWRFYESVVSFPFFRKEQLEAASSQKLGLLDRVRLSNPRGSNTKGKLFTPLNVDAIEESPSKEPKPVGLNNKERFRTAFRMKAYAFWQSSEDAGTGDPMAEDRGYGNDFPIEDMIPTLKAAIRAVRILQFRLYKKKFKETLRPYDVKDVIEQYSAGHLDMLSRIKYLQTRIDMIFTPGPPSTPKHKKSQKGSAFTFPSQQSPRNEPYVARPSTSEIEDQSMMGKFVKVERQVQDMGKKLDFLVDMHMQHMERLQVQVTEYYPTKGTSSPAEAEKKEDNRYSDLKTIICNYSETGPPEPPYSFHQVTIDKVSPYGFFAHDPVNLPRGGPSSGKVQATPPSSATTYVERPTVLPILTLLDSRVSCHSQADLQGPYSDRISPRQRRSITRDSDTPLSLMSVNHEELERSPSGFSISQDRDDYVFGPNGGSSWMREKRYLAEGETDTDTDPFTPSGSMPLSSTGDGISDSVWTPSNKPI
Chain of Voltage-gated potassium channel KCNQ3/KCNQ5 (O43525 whole entry): as above
Chain of Voltage-gated potassium channel KCNQ3/KCNQ5 (Q9NR82 whole entry): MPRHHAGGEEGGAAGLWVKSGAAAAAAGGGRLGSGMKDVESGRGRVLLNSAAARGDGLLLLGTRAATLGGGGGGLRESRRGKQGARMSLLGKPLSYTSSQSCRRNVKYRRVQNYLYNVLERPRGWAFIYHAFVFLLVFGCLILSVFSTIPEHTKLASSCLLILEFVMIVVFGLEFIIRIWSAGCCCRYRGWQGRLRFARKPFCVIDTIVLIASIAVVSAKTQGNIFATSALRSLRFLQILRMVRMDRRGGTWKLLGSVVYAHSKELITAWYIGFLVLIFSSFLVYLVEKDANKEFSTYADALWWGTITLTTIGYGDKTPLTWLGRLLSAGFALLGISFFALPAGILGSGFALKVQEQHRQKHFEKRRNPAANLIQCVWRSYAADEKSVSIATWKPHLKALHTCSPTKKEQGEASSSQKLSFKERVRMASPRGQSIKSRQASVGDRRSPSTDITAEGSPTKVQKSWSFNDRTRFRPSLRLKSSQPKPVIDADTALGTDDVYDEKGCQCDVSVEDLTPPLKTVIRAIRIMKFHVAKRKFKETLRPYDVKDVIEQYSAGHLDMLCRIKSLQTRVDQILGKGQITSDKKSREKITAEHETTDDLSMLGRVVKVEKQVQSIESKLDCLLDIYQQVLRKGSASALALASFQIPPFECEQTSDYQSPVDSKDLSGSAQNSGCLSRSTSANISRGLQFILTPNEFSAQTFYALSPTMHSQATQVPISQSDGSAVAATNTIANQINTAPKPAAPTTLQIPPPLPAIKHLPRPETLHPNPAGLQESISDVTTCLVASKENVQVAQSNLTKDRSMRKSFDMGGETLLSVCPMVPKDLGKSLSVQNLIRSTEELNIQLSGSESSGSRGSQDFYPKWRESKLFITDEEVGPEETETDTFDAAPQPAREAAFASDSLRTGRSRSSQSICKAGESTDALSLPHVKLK

| SMILES | EC50 [1] [nM] | EC50 [2] [nM] | EC50 [3] [nM] | Activity [4] [µM] | Activity [5] [µM] | solubility kinetic [8] [µM] | %max [9] [%] | efflux ratio (P-gp) | other results |
| --- | --- | --- | --- | --- | --- | --- | --- | --- | --- |
| O=C(Nc1ccc(Cl)nc1)c1ccc(F)c(F)c1 | 460 | > 10000 | > 10000 | 0.46 | 0.43 to 1.81 |  |  |  | Activity (Mus musculus [6]): Dose-dependent effect; Activity (Mus musculus [7]): Non-Toxic |
| C[C@H](NC(=O)c1cc(F)c(F)cc1Oc1ccccc1)c1cccc(S(C)(=O)=O)c1 | 130 to 200 | 200 | 160 |  |  | 145 (≈ 62.6 µg/mL) | 132 | < 2 | IC50 [10]: 110 nM; clearance [11]: 31 mL/min/kg; AUCt/dose (Mus musculus [12]): 0.33 µg·h/mL; Kp [13]: 1.3; V1/2 [14]: 0.4 mV; V1/2 [15]: 5.1 mV; V1/2 [16]: 14.3 mV; V1/2 [17]: 23.1 mV; V1/2 [18]: 26.8 mV; Activity (Mus musculus [6]): Dose-dependent effect; Activity (Mus musculus [7]): Non-Toxic; Activity (Mus musculus [19]): Active; Activity (Mus musculus [20]): Active |
| CS(=O)(=O)c1cccc(CNC(=O)c2cc(S(F)(F)(F)(F)F)ccc2Oc2ccccc2)c1 | 80 |  |  |  |  | 7 (≈ 3.55 µg/mL) | 185 | < 2 |  |
| C[C@H](NC(=O)c1cc(C(F)(F)F)ccc1Oc1ccccc1)c1cccc(S(C)(=O)=O)c1 | 40 |  |  |  |  | 57 (≈ 26.4 µg/mL) | 134 | < 2 |  |
| O=C(N[C@@H](CO)c1cccc(C(F)(F)F)c1)[C@H]1CC(F)(F)CC[C@@H]1c1ccccc1 | 50 to 80 | 250 | 20 |  |  | 119 (≈ 50.9 µg/mL) | 96 | < 2 |  |
| CS(=O)(=O)c1cccc(CNC(=O)c2cc(C(F)(F)F)ccc2Oc2ccccc2)c1 | 160 |  |  | 0.05 | > 30 | 23 (≈ 10.3 µg/mL) | 245 | < 2 |  |
| O=C(N[C@@H](CO)c1ccccc1)[C@H]1CCCC[C@@H]1c1ccccc1 | 790 |  |  |  |  | 455 (≈ 147 µg/mL) | 165 | < 2 |  |
| C[C@H](NC(=O)[C@H]1CCCC[C@@H]1c1ccccc1)c1ccccc1 | 250 |  |  | 0.1 | > 30 | 57 (≈ 17.5 µg/mL) | 115 | < 2 |  |
| O=C(N[C@@H](CO)c1cccc(Cl)c1)[C@H]1CC(F)(F)CC[C@@H]1c1ccccc1 | 100 to 300 | 360 | 100 |  |  | 318 (≈ 125 µg/mL) | 141 | < 2 | IC50 [10]: 280 nM; clearance [11]: 48 mL/min/kg; AUCt/dose (Mus musculus [12]): 0.51 µg·h/mL; Kp [13]: 0.8; V1/2 [21]: 1.8 mV; V1/2 [22]: 10.2 mV; V1/2 [23]: 21 mV; V1/2 [24]: 29.5 mV; V1/2 [25]: 27.8 mV; Activity (Mus musculus [6]): Dose-dependent effect; Activity (Mus musculus [7]): Non-Toxic |
| Cc1cc(C)c(NC(=O)C2CC3CCC2C3)c(C)c1 (stereo unspecified) | 40 | 500 | 1600 | 0.04 | > 11 |  |  |  | V1/2 [26]: 24.7 to 28.4 mV |
| CS(=O)(=O)c1cccc([C@H](CO)NC(=O)c2cc(S(F)(F)(F)(F)F)ccc2Oc2ccccc2)c1 | 20 to 60 | 80 | > 10000 |  |  | 121 (≈ 65 µg/mL) | 101 | < 2 | inhibition (INH) [27]: Not Active; Activity (Mus musculus [19]): Active; Activity (Mus musculus [20]): Active |
| CCOC(=O)Nc1ccc(NCc2ccc(F)cc2)cc1N |  |  |  | 0.32 | > 30 |  |  |  |  |
| O=C(N[C@@H](CO)c1ccccc1)[C@H]1CC(F)(F)CC[C@@H]1c1ccccc1 | 1300 |  |  |  |  | 332 (≈ 119 µg/mL) | 108 | < 2 |  |
| C[C@H](NC(=O)[C@H]1CC(F)(F)CC[C@@H]1c1ccccc1)c1ccccc1 | 200 to 400 | 400 | 4000 |  |  | 25 (≈ 8.59 µg/mL) | 140 | < 2 |  |
| CS(=O)(=O)c1cccc([C@H](CO)NC(=O)c2cc(C(F)(F)F)ccc2Oc2ccccc2)c1 | 80 |  |  |  |  | 11 (≈ 5.27 µg/mL) | 77 | < 2 |  |
| CS(=O)(=O)c1cccc(CNC(=O)c2cc(C(F)(F)F)ccc2Sc2ccccc2)c1 | 200 |  |  | 0.02 | > 30 | 34 (≈ 15.8 µg/mL) | 175 | < 2 | CLH [28]: > 3 mL/min/g |

Source: ChEMBL document CHEMBL4257569, “Novel KV7 ion channel openers for the treatment of epilepsy and implications for detrusor tissue contraction” (Bioorg Med Chem Lett, 2018)
